This is an account of results in ChEMBL document CHEMBL1140750, “Dynamic combinatorial mass spectrometry leads to metallo-beta-lactamase inhibitors” (J Med Chem, 2008).

Molecules are shown by their SMILES.

The first assay is described as follows: Inhibition of metallo-beta-lactamase IMP1.
As usually defined, the IC50 is the concentration at which inhibition is half-maximal. A higher IC50 goes with weaker potency. As to `O=C(O)CCS` [MERCAPTOPROPIONIC ACID], half-maximal inhibition (IC50) required 170 µM.

A further assay is described as follows: Inhibition of Bacillus cereus metallo-beta-lactamase BcII by dynamic combinatorial mass spectrometry. The method in brief: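 BcII enzyme was preincubated with inhibitor at room temperature in 20 mM HEPES pH 7.0 with 20 µg/mL BSA; inhibitors came from 10 mM DMSO stocks. Imipenem substrate was then added at 20–200 µM, with at least two inhibitor concentrations plus a no-inhibitor control. Hydrolysis was followed by absorbance at 300 or 482 nm at 30 °C. Ki was derived from initial rates by Hanes linearization.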
The Ki is the equilibrium dissociation constant of an inhibitor or competing ligand from its target. For `CC(=O)Nc1ccc(C(=O)N[C@H](CS)C(=O)O)cc1`, the Ki turned out to be 13.5 µM. Still for that read-out and setting: to `CC(C)(C)c1ccc(C(=O)N[C@H](CS)C(=O)O)cc1` belongs 8.4 µM; to `O=C(O)C(S)C(S)C(=O)O` (stereo not given), 125 µM; to `O=C(NC(CS)C(=O)O)c1ccccc1` (single isomer, unassigned; 9a), 28 µM. As for `O=C(NC(CS)C(=O)O)c1ccccc1` (single isomer, unassigned; 9b), the Ki turned out to be 0.74 µM. With `O=C(Cc1ccccc1)NC(CS)C(=O)O` (single isomer, unassigned; 9c), the Ki was determined as 154 µM.

`O=C(Cc1ccccc1)NC(CS)C(=O)O` (single isomer, unassigned; 9d): the Ki was found to be 53 µM. Same read-out and setting: the same measure for `O=C(CCc1ccccc1)NC(CS)C(=O)O` (single isomer, unassigned; 9e): 44 µM. On the same count and under the same terms, to `O=C(CCc1ccccc1)NC(CS)C(=O)O` (single isomer, unassigned; 9f) belongs 73 µM.
